In ChEMBL document CHEMBL1134922, “Substituted 4-(2,2-diphenylethyl)pyridine-N-oxides as phosphodiesterase-4 inhibitors: SAR study directed toward the improvement of pharmacokinetic parameters” (Bioorg Med Chem Lett, 2002):
“And” between values parts separate entries of the source, which are not always exact repeats. Identical values can stand only once. One block for each molecule: values may come before it. The source made the active and inactive calls. The calls are words filed in the database; no cut-off is given here.

How the values were obtained:
Homo sapiens = species on record: Homo sapiens; assay: Inhibition of LPS-induced TNF-alpha formation in human whole blood.; type: functional, organism-based
[1] = target: 3',5'-cyclic-AMP phosphodiesterase 4A (Homo sapiens, UniProt P27815); assay: Inhibition of human Phosphodiesterase 4A isoform using construct representing the common region of spliced variants expressed as GST-fusion proteins in Sf9 cells.
Mustela putorius furo = assay: Emetic effect in ferrets to maximum 30 mg/kg oral dose; type: functional, organism-based; design: dose 30 mg/kg
How it was run: (§1)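 Ferrets dosed orally at 30 mg/kg; emesis monitored, with plasma Cmax recorded.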

[2] = Half-life in Squirrel monkey; type: ADME; details: in vivo
[3] = Half-life in Dog; type: ADME, organism-based, Canis lupus familiaris; details: in vivo
[4] = Half-life in rat; type: ADME, organism-based; details: in vivo
[5] = Cmax in ferrets after 30mg/kg oral dose; type: ADME, organism-based, Mustela putorius furo; design: dose 30 mg/kg, route oral; details: ferret, in vivo; how it was run: as §1
Cavia porcellus [6] = assay: Inhibition of the ovalbumin-induced bronchoconstriction in conscious guinea pigs after 0.5 hr pretreatment with 1 mg/kg administered intraperitoneally; type: functional; details: route intraperitoneal
Cavia porcellus [7] = assay: Inhibition of the ovalbumin-induced bronchoconstriction in conscious guinea pigs after 4 hr pretreatment with 1 mg/kg administered intraperitoneally; type: functional; details: route intraperitoneal
Ovis aries [8] = assay: Inhibition of ascaris-induced bronchoconstriction in sheep after early treatment with 2 mg/kg intravenous dose; type: functional
How it was run: (§2)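 Sheep, ascaris-induced bronchoconstriction; 2 mg/kg given iv 2 h before challenge; percent inhibition of early and late responses.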

Ovis aries [9] = assay: Inhibition of ascaris-induced bronchoconstriction in sheep after late treatment with 2 mg/kg intravenous dose; type: functional; how it was run: as §2
[10] = (§3) Inhibition of ascaris-induced bronchoconstriction in Anaesthetized squirrel monkey after treatment with 3 mg/kg peroral dose; type: functional; details: route oral
[11] = Bioavailability upon oral administration of compound; type: ADME, organism-based; details: rat, in vivo
How it was run: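 Rat, oral dosing at 3 mg/kg in 60% PEG200; bioavailability determined, with plasma level also sampled at 6 h.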

[12] = (§4) Inhibition of ascaris-induced bronchoconstriction in Anaesthetized squirrel monkey after treatment with 0.5 mg/kg peroral dose; type: functional; details: route oral
[13] = (§5) Inhibition of ascaris-induced bronchoconstriction in Anaesthetized squirrel monkey after treatment with 1 mg/kg peroral dose; type: functional; details: route oral
[14] = as §4; type: functional; details: route oral; remark: listed apart in the source
[15] = as §5; type: functional; details: route oral; remark: listed apart in the source
[16] = as §3; type: functional; details: route oral; remark: listed apart in the source
Ovis aries [17] = assay: Inhibition of ascaris-induced bronchoconstriction in sheep after late treatment with 2 mg/kg intravenous dose
Ovis aries [18] = assay: Inhibition of ascaris-induced bronchoconstriction in sheep after early treatment with 2 mg/kg intravenous dose

Sequence of 3',5'-cyclic-AMP phosphodiesterase 4A (P27815 whole entry, looked up, stated change not applied, the tested form may be a part, canonical isoform): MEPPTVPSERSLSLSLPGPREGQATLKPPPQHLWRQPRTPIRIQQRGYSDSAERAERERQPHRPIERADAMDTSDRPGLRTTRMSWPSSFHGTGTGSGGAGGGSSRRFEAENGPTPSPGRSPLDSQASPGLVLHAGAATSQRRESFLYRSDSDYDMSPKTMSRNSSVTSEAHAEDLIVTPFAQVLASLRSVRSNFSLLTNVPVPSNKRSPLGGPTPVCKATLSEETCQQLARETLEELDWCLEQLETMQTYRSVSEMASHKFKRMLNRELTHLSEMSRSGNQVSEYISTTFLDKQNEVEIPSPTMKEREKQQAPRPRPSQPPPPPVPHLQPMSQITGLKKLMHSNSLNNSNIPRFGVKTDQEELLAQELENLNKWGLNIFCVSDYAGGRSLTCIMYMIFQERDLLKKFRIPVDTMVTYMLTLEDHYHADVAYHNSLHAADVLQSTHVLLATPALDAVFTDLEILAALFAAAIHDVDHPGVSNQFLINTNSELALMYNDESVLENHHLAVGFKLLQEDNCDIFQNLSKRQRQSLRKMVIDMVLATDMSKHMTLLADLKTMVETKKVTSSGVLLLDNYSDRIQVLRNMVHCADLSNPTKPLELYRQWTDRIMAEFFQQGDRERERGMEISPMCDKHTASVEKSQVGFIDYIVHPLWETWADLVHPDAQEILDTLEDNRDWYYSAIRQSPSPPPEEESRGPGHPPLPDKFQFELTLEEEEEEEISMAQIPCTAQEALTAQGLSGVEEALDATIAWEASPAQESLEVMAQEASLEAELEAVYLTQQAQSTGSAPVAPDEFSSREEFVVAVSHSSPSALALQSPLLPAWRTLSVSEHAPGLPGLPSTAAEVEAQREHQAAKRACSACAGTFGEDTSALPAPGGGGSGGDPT

IC50 (Homo sapiens; Homo sapiens, Blood): 2900 nM
IC50 [1]: 2.7 nM
SMILES: CC(=O)c1c[n+]([O-])ccc1CC(c1ccc(C(O)(C(F)(F)F)C(F)(F)F)cc1)c1ccc(OC(F)F)c(OC(F)F)c1 (stereo unspecified)

SMILES: Cc1c[n+]([O-])ccc1CC(c1ccc(C(O)(C(F)(F)F)C(F)(F)F)cc1)c1ccc(OC(F)F)c(OC(F)F)c1 (stereo in doubt) [listing 1 of 2 here]
Emesis (Mustela putorius furo): inactive

half-life [2]: > 48 h
half-life [3]: > 48 h
half-life [4]: > 48 h
Cmax [5]: 14 µM
IC50 (Homo sapiens; Homo sapiens, Blood): 700 nM
IC50 [1]: 4.2 nM
SMILES: [O-][n+]1ccc(CC(c2ccc(C(O)(C(F)(F)F)C(F)(F)F)cc2)c2ccc(OC(F)F)c(OC(F)F)c2)cc1 (stereo unspecified)
Emesis (Mustela putorius furo): inactive
Efficacy (Cavia porcellus [6]): 0%
Efficacy (Cavia porcellus [7]): 58%
Efficacy (Ovis aries [8]): 85%
Efficacy (Ovis aries [9]): 95%
Efficacy [10]: 96%

IC50 (Homo sapiens; Homo sapiens, Blood): 7900 nM
IC50 [1]: 38 nM
SMILES: [O-][n+]1ccc(CC(c2ccc(C(O)(C(F)(F)F)C(F)(F)F)cc2)c2ccc(OC(F)F)c(OC(F)F)c2)c(CO)c1 (stereo unspecified)

IC50 (Homo sapiens; Homo sapiens, Blood): 300 nM
IC50 [1]: 18 nM
SMILES: Cc1cc(CC(c2ccc(C(O)(C(F)(F)F)C(F)(F)F)cc2)c2ccc(OC(F)F)c(OC(F)F)c2)cc[n+]1[O-] (stereo unspecified)

IC50 (Homo sapiens): 7800 nM
IC50 [1]: 39 nM
SMILES: CC(c1cc[n+]([O-])cc1)C(c1ccc(C(O)(C(F)(F)F)C(F)(F)F)cc1)c1ccc(OC(F)F)c(OC(F)F)c1 (single isomer, unassigned; diastereomer 2)

IC50 (Homo sapiens; Homo sapiens, Blood): 15000 nM
IC50 [1]: 4.2 nM
SMILES: COc1ccc([C@H](Cc2ccncc2)c2ccccc2)cc1OC1CCCC1 [CDP840]

SMILES: Cc1c[n+]([O-])ccc1CC(c1ccc(C(O)(C(F)(F)F)C(F)(F)F)cc1)c1ccc(OC(F)F)c(OC(F)F)c1 (stereo in doubt) [listing 2 of 2 here]
half-life [2]: 36 h
half-life [3]: 19 h
bioavailability [11]: 60%
half-life [4]: 10 h
Cmax [5]: 10 µM
Efficacy (Cavia porcellus [6]): 82%
IC50 (Homo sapiens): 300 nM
IC50 [1]: 1.3 nM and 4.2 nM
Efficacy [10]: 59%
Efficacy [12]: 26%
Efficacy [13]: 33%
Efficacy [14]: 38%
Efficacy [15]: 63%
Efficacy [16]: 100%
Efficacy (Ovis aries [17]): 90%
Efficacy (Ovis aries [18]): 62%

IC50 (Homo sapiens): 23000 nM
IC50 [1]: 39 nM
SMILES: CC(c1cc[n+]([O-])cc1)C(c1ccc(C(O)(C(F)(F)F)C(F)(F)F)cc1)c1ccc(OC(F)F)c(OC(F)F)c1 (single isomer, unassigned; diastereomer 1)

IC50 (Homo sapiens; Homo sapiens, Blood): 1000 nM
IC50 [1]: 4.4 nM
SMILES: Cc1cc(C(Cc2cc[n+]([O-])cc2)c2ccc(OC(F)F)c(OC(F)F)c2)ccc1C(O)(C(F)(F)F)C(F)(F)F (stereo unspecified)

SMILES: Cc1c[n+]([O-])ccc1CC(c1ccc(C(O)(C(F)(F)F)C(F)(F)F)cc1)c1ccc(OC(F)F)c(OC(F)F)c1 (single isomer, unassigned; enantiomer 2)
IC50 (Homo sapiens): 3700 nM
IC50 [1]: 23 nM

IC50 (Homo sapiens; Homo sapiens, Blood): 18000 nM
SMILES: COc1ccc([C@]2(C#N)CC[C@@H](C(=O)O)CC2)cc1OC1CCCC1 [CILOMILAST]

IC50 (Homo sapiens; Homo sapiens, Blood): 3900 nM
IC50 [1]: 27 nM
SMILES: CCc1c[n+]([O-])ccc1CC(c1ccc(C(O)(C(F)(F)F)C(F)(F)F)cc1)c1ccc(OC(F)F)c(OC(F)F)c1 (stereo unspecified)

IC50 (Homo sapiens; Homo sapiens, Blood): 7800 nM
IC50 [1]: 32 nM
SMILES: Cc1cc(C(O)(C(F)(F)F)C(F)(F)F)ccc1C(Cc1cc[n+]([O-])cc1)c1ccc(OC(F)F)c(OC(F)F)c1 (stereo unspecified)

IC50 (Homo sapiens; Homo sapiens, Blood): 13000 nM
IC50 [1]: 42 nM
SMILES: CC(O)c1c[n+]([O-])ccc1CC(c1ccc(C(O)(C(F)(F)F)C(F)(F)F)cc1)c1ccc(OC(F)F)c(OC(F)F)c1 (stereo unspecified)

IC50 (Homo sapiens; Homo sapiens, Blood): 5800 nM
IC50 [1]: 57 nM
SMILES: Cc1c[n+]([O-])cc(C)c1CC(c1ccc(C(O)(C(F)(F)F)C(F)(F)F)cc1)c1ccc(OC(F)F)c(OC(F)F)c1 (stereo unspecified)

SMILES: Cc1c[n+]([O-])ccc1CC(c1ccc(C(O)(C(F)(F)F)C(F)(F)F)cc1)c1ccc(OC(F)F)c(OC(F)F)c1 (racemic)
IC50 (Homo sapiens): 400 nM
IC50 [1]: 2.1 nM
